From ChEMBL document CHEMBL4480400, “Development of an N-Acyl Amino Acid That Selectively Inhibits the Glycine Transporter 2 To Produce Analgesia in a Rat Model of Chronic Pain” (J Med Chem, 2019)
Calls of active or inactive are those of the source.

Key:
[1] = target: Mu-type opioid receptor (Mus musculus) (UniProt P42866); experiment: Agonist activity at MOR in mouse AtT-20 cells assessed as increase in IGIRK currents at 1 uM in presence of -60 mV holding potential measured every 2 secs by patch clamp assay; assay type: cell-based
[2] = target: Mu-type opioid receptor (Mus musculus) (UniProt P42866); experiment: Antagonist activity at MOR in mouse AtT-20 cells assessed as inhibition of agonist-induced IGIRK currents at 1 uM in presence of -60 mV holding potential measured every 2 secs by patch clamp assay; assay type: cell-based
[3] = AUC (0 to 24 hrs) in Sprague-Dawley rat brain at 27.5 mg/kg, ip by UPLC analysis; assay type: ADME, organism-based; design: time < 24 hr, dose 27.5 mg/kg, route intraperitoneal; details: in vivo
Outline: (§1)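 Male Sprague-Dawley rats (250–306 g) got one ip dose of a suspension (10% v/v DMSO, 1% solutol HS-15 in 50 mM PBS, pH 7.4). Terminal cardiac-puncture heparinised plasma and whole brain were sampled over 24 h, n=3 rats per time point. Samples were extracted by protein precipitation and read by UPLC-MS/MS in positive ESI MRM with a diazepam internal standard. Parameters are non-compartmental; the time-averaged B/P comes from AUC0-24h.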

Rattus norvegicus = experiment: Analgesic activity in Sprague-Dawley rat model of neuropathic pain assessed as reduction in allodynia at 30 mg/kg, ip administered as single dose measured after 90 mins post injection; assay type: functional, organism-based
Outline: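 Male Sprague-Dawley rats were tested 14 days after nerve-constriction surgery. Mechanical paw withdrawal threshold was measured with von Frey filaments (0.4–15.1 g) by the up-down method, bounded at 0.2 and 15 g. Rats got a single ip injection with vehicle of 1% DMSO, 10% Solutol HS15 in 0.9% saline. Testing ran at 15–360 min post-injection with Bonferroni comparisons against vehicle.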

[4] = target: Cannabinoid receptor 2 (Homo sapiens) (UniProt P34972); experiment: Antagonist activity at human CB2 receptor
[5] = target: T1, Alpha-2A adrenergic receptor (Homo sapiens) (UniProt P08913); experiment: Displacement of [3H]RX821002 from recombinant human alpha2A adrenoceptor at 10 uM after 60 mins by scintillation counting relative to control
T1 sequence (whole entry): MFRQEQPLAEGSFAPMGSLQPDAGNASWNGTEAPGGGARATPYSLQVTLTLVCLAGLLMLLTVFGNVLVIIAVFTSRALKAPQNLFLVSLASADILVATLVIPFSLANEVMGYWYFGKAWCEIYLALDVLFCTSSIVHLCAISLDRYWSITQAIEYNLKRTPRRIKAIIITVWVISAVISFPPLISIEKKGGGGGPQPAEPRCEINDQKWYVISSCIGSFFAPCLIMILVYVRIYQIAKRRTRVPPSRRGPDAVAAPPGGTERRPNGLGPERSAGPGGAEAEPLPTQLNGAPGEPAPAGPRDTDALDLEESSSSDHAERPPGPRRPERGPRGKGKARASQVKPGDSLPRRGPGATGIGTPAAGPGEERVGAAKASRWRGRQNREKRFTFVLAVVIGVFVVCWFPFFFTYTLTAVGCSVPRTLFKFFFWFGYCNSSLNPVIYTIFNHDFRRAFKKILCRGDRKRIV

[6] = target: Cannabinoid receptor 1 (Homo sapiens) (UniProt P21554); experiment: Agonist activity at human CB1 receptor
[7] = Cmax in Sprague-Dawley rat plasma at 27.5 mg/kg, ip by UPLC analysis; assay type: ADME, organism-based; design: dose 27.5 mg/kg, route intraperitoneal; outline: as §1
[8] = target: T2, Sodium- and chloride-dependent glycine transporter 2 (Homo sapiens) (UniProt Q9Y345); experiment: Reversible inhibition of recombinant human GlyT2a expressed in Xenopus laevis oocytes assessed as recovery of transport current at IC50 followed by compound wash out followed by glycine re-application at 5 mins intervals throughout wash time course and measured after 25 mins by two-electrode voltage clamp electrophysiology; assay type: cell-based
T2 sequence (whole entry): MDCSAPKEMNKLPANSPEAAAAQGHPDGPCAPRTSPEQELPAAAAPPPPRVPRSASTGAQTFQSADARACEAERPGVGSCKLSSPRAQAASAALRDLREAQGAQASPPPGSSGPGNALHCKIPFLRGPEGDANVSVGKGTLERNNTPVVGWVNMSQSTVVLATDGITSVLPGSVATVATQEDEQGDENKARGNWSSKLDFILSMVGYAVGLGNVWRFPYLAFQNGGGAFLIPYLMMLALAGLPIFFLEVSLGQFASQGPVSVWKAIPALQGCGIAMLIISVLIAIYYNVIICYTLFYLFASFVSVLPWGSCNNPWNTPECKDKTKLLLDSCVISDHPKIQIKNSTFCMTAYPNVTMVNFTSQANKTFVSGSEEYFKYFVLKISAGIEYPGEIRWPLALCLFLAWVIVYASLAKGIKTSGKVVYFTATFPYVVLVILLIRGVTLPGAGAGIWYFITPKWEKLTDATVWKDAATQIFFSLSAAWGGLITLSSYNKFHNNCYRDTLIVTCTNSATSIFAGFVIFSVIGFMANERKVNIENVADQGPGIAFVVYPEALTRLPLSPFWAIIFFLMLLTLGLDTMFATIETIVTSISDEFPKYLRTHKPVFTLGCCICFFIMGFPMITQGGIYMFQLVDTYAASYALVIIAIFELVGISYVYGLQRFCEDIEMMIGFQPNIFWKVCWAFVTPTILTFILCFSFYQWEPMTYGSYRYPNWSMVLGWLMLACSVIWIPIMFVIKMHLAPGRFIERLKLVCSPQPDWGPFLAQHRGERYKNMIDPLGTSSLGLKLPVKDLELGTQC

[9] = Drug degradation in human liver microsomes at 1 uM measured over 60 mins by LC-MS/MS analysis; assay type: ADME, Microsome; details: read-out: Drug degradation
Outline: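 Human or rat liver microsomes (0.4 mg/mL protein final) in 0.1 M phosphate buffer pH 7.4 with 1 μM compound at 37°C. Reaction started with an NADPH-regenerating system plus MgCl2. Samples were quenched with ice-cold acetonitrile at time points over 60 min. Remaining parent was measured by LC-MS, and the first-order depletion rate constant came from an exponential decay fit.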

[10] = Degradation half life in human plasma at 1000 ng/ml by LC-MS/MS analysis; assay type: ADME, cell-free
Outline: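 Pooled human plasma (3 donors) or pooled male Sprague-Dawley rat plasma, thawed at 37°C. Spiked to a nominal 1000 ng/mL final (0.2% DMSO, 0.4% acetonitrile final) and incubated at 37°C. Aliquots were snap-frozen at time points over 4 h (n=3 per time point). Quantified by LC-MS against a same-species blank-plasma calibration with a leucine enkephalin internal standard.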

[11] = Tmax in Sprague-Dawley rat plasma at 27.5 mg/kg, ip by UPLC analysis; assay type: ADME, organism-based; outline: as §1
[12] = Tmax in Sprague-Dawley rat brain at 27.5 mg/kg, ip by UPLC analysis; assay type: ADME, organism-based; outline: as §1
[13] = target: Sodium channel protein type 3 subunit alpha (Homo sapiens) (UniProt Q9NY46); experiment: Inhibition of human NaV1.3 expressed in HEK293 cells at 1 uM; assay type: cell-based
Chain of Sodium channel protein type 3 subunit alpha (Homo sapiens) (Q9NY46 whole entry, looked up): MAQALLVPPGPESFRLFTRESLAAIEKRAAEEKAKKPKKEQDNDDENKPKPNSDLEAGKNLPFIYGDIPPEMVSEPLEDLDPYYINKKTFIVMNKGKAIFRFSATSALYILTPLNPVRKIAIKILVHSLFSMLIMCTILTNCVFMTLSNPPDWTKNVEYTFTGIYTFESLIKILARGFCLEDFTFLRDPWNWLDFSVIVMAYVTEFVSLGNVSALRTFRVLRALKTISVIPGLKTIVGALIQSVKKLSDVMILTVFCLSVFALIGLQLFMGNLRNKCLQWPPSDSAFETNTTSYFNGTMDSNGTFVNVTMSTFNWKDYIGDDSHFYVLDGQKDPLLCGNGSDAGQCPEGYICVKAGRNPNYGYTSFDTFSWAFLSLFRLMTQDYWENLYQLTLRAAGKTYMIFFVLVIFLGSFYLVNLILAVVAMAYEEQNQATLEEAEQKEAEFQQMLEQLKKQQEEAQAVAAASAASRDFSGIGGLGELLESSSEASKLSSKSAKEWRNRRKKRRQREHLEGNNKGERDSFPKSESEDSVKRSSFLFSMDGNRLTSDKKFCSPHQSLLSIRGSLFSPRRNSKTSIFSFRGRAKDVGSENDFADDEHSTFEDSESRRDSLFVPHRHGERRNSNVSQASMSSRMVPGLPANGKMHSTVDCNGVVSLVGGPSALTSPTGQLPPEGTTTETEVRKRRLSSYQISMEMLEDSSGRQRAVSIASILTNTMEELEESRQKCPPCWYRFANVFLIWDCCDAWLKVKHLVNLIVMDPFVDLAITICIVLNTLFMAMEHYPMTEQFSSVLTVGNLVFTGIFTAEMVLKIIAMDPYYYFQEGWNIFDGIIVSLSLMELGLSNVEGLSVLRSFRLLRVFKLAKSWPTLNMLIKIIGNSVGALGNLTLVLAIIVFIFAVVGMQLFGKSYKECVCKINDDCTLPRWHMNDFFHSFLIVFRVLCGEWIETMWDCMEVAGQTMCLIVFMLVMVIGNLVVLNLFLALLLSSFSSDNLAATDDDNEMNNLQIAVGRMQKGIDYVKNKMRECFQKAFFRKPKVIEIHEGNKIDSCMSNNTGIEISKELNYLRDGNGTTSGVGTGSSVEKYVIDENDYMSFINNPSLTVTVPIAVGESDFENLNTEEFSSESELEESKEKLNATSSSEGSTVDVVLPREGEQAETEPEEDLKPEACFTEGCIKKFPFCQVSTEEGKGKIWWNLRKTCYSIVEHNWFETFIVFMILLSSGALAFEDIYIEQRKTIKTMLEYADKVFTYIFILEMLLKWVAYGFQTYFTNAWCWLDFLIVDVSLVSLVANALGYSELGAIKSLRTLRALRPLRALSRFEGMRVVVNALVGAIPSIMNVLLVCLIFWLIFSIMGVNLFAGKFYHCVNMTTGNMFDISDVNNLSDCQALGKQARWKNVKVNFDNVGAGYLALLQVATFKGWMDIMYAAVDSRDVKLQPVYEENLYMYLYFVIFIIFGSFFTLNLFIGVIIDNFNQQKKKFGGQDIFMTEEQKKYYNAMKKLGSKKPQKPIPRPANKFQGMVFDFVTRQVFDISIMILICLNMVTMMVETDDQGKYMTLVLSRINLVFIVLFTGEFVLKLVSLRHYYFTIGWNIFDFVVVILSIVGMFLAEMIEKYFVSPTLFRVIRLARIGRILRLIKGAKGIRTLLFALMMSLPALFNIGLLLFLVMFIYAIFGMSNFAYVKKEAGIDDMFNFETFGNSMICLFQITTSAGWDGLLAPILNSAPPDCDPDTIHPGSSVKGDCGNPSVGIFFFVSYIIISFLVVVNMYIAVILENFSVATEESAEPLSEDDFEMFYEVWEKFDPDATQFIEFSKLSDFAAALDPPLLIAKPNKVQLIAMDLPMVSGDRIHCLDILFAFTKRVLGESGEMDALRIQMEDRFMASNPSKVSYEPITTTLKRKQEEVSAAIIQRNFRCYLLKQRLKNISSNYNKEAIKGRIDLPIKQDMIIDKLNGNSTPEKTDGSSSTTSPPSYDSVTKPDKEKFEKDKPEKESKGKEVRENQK

Chain of Mu-type opioid receptor (Mus musculus) (P42866 whole entry): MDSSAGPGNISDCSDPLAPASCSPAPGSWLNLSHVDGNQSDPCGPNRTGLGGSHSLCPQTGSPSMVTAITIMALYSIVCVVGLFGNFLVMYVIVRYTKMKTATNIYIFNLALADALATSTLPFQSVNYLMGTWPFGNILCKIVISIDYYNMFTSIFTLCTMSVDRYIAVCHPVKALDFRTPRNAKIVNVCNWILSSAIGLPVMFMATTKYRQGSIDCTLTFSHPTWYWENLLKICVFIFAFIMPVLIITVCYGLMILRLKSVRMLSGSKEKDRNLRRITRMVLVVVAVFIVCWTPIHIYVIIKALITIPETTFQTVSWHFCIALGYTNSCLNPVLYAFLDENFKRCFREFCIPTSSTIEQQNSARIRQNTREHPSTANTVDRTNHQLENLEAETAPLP
Chain of Cannabinoid receptor 2 (Homo sapiens) (P34972 whole entry): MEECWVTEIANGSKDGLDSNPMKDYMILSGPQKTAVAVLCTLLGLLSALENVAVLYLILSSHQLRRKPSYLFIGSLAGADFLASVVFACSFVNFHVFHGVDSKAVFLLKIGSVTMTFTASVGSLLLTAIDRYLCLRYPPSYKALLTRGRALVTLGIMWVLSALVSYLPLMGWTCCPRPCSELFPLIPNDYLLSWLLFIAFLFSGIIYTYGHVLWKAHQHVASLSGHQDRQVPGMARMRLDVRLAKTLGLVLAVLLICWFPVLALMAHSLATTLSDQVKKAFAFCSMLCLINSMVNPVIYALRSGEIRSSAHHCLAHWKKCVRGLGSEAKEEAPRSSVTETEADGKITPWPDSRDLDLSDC
Chain of Cannabinoid receptor 1 (Homo sapiens) (P21554 whole entry): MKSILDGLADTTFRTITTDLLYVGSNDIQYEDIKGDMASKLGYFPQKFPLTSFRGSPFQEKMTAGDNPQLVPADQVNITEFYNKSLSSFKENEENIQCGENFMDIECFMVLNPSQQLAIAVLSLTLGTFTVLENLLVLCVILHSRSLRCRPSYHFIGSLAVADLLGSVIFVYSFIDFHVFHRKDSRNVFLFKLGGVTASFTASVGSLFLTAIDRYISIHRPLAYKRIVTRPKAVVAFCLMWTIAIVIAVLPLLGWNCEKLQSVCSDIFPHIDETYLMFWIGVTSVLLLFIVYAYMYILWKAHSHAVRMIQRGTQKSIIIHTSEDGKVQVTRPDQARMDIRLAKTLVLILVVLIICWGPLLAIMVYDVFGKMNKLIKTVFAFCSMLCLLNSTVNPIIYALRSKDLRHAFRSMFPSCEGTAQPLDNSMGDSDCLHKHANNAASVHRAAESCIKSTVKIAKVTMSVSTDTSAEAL

Activity [1]: inactive | inhibition [2]: inactive | AUC [3]: 38479 ng·h/g | inhibition [4]: inactive | inhibition [5]: > 50% | Activity [6]: inactive | Cmax [7]: 16700 ng/mL | inhibition [8]: Active | metabolised at 1 h, 1 µM [9]: < 15% | t1/2 [10]: > 17.03 h | Tmax [11]: 1 h | Tmax [12]: 24 h | inhibition [13]: inactive
SMILES: CCCCCCCC/C=C\CCCCCCCC(=O)N[C@H](CCCCN)C(=O)O.Cl
Activity (Rattus norvegicus): Active
